Among the data in ChEMBL document CHEMBL1124197, “3-[1-(2-Benzoxazolyl)hydrazino]propanenitrile derivatives: inhibitors of immune complex induced inflammation” (1988) are ED50 and ED40 values, retold here.

Activity calls are given as the source filed them. No cut-off for these calls is given here.

For one test, the species on record is Rattus norvegicus. In words: Effect in rat pleural Carrageenan test (exudate white blood cells (WBC)). The test is classed as functional.
Regarding `N#CCCN(N)c1nc2ccccc2o1`, the ED50 (commonly the midpoint of the dose-response relation) turned out to be 171 µmol/kg.
The compound `C[C@]12CCC(=O)C=C1CC[C@@H]1[C@@H]2[C@@H](O)C[C@@]2(C)[C@H]1CC[C@]2(O)C(=O)CO` [HYDROCORTISONE] displayed an ED50 of 9 µmol/kg.

The species named for another test is Rattus norvegicus. In words: Effect in rat pleural Carrageenan test (exudate volume). The test is classed as functional.
`N#CCCN(N)c1nc2ccccc2o1` yielded an ED50 of 105 µmol/kg.
For `C[C@]12CCC(=O)C=C1CC[C@@H]1[C@@H]2[C@@H](O)C[C@@]2(C)[C@H]1CC[C@]2(O)C(=O)CO` [HYDROCORTISONE], the 50% effect level (ED50) was put at a dose of 12 µmol/kg.

The next test concerns Rattus norvegicus. Put plainly: In vivo inhibition of rat dermal passive revers arthus reaction following p.o. administration; Inactive. The test is classed as functional, organism-based.
For the compound `NN(CCC(=O)O)c1nc2ccccc2o1`, the ED40 entry is “inactive”.
With `NN(CCSc1ccccc1)c1nc2ccccc2o1`, the ED40 entry was “inactive”.
For `N#CCCN(C=O)c1nc2ccccc2o1`, the ED40 entry is “inactive”.
Regarding `CC(=O)N(CCC#N)c1nc2ccccc2o1`, the ED40 result is “inactive”.
Turning to `N#CCC(=O)N(N)c1nc2ccccc2o1`, the ED40 result is “inactive”.
Regarding `N#CCCC(N)c1nc2ccccc2o1` (stereo not given), the ED40 entry is “inactive”.
As to `C/N=C(\S)NN(CCC#N)c1nc2ccccc2o1`, the ED40 result was “inactive”.
With `N#CCCN(N)c1nc2cc(OCc3ccccc3)ccc2o1`, the ED40 entry was “inactive”.
As for `NN(CCS(=O)(=O)c1ccccc1)c1nc2ccccc2o1`, the ED40 result is “inactive”.
For the compound `CCOC(=O)c1ccc2oc(N(N)CCC#N)nc2c1`, the ED40 result is “inactive”.
With `N#CCCN(N)c1nc2cc(C(=O)c3ccccc3)ccc2o1`, the ED40 result is “inactive”.
On the same count and under the same terms, in the case of `CN(C)S(=O)(=O)n1c(N(N)CCC#N)nc2ccccc21` it was “inactive”; in that of `COC(=O)N(CCC#N)c1nc2ccccc2o1`, “inactive”.
On to `N#CCCN(NC(N)=O)c1nc2ccccc2o1`, for which the ED40 result is “inactive”.
In the case of `N#CCCN(N)c1nc2cc(Oc3ccccc3)ccc2o1`, the ED40 result was “inactive”.
For the compound `CS(=O)(=O)NN(CCC#N)c1nc2ccccc2o1`, the ED40 entry is “inactive”.
On to `CC(C)S(=O)(=O)n1c(N(N)CCC#N)nc2ccccc21`, for which the ED40 result was “inactive”.
As for `CNC(=O)NN(CCC#N)c1nc2ccccc2o1`, the ED40 result is “inactive”.
On the same count and under the same terms, next, `N#CCCN(N)c1nc2cc(-c3ccccc3)ccc2o1`: “inactive”.
On to `N#CCCN(NC(=O)NC1CCCCC1)c1nc2ccccc2o1`, for which the ED40 result was “inactive”.

For the next test, the species on record is Rattus norvegicus. In words: Effective dose required for 40% inhibition of rat dermal reverse passive Arthus reaction (RPAR). The test is classed as functional. In a few lines:
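Fasted male rats received BSA intravenously and about 1 h later a challenge of rabbit anti-BSA given intradermally. Compound was dosed orally 30 min before the challenge. Rats were killed 4 h later and dermal lesion size was measured. ED40 with 95% confidence limits came from least-squares regression.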
For the compound `Cc1cc2oc(N(N)CCC#N)nc2c(C)c1C`, the ED40 amounted to 139 µM/kg.
Turning to `N#CCCN(N)c1nc2ccccc2s1`, the ED40 was 128 µM/kg.
On the same count and under the same terms, next, `Cc1ccc2nc(N(N)CCC#N)oc2c1`: 216 µM/kg; `N#CCCN(N)c1ncc(-c2ccccc2)cn1`: 121 µM/kg.
The same measure, in the same setting: next, `CSCCN(N)c1nc2ccccc2o1`: 913 µM/kg.
On to `Cc1cccc2oc(N(N)CCC#N)nc12`, for which the ED40 was 356 µM/kg.
`CS(=O)(=O)c1ccc2oc(N(N)CCC#N)nc2c1` yielded an ED40 of 407 µM/kg.
The compound `Cc1cc2nc(N(N)CCC#N)oc2cc1C` showed an ED40 of 413 µM/kg.
As for `COC(=O)CCN(N)c1nc2ccccc2o1`, the ED40 amounted to 1208 µM/kg.
`CNN(CCC#N)c1nc2ccccc2o1` returned an ED40 of 250 µM/kg.
Take `N#CCCN(N)c1nc2cc(Cl)ccc2o1`: the ED40 turned out to be 177 µM/kg.
Same read-out and setting: in the case of `COCCN(N)c1nc2cc(Cl)ccc2o1` it was 136 µM/kg; in that of `[2H]C([2H])(C#N)CN(N)c1nc2ccccc2o1`, 255 µM/kg; in that of `N#CCCN(N)c1nc2cc(F)ccc2o1`, 141 µM/kg.
`CCc1ccc2oc(N(N)CCC#N)nc2c1` showed an ED40 of 330 µM/kg.
On to `C/C=N\N(CCC#N)c1nc2ccccc2o1`, for which the ED40 was 625 µM/kg.
The same measure, in the same setting: in the case of `N#CCCNc1nc2ccccc2o1` it was 1302 µM/kg; in that of `N#CCCN(N)c1nc2c(ccc3ccccc32)o1`, 346 µM/kg; in that of `Cc1ccc2oc(N(CCC#N)NC=O)nc2c1`, 168 µM/kg.
`Cn1c(N(N)CCC#N)nc2ccccc21` returned an ED40 of 349 µM/kg.
On the same count and under the same terms, next, `N#CCCN(N)c1nc2cccc(Cl)c2o1`: 275 µM/kg.
Turning to `COCCN(N)c1nc2cc(C#N)ccc2o1`, the ED40 was determined as 181 µM/kg.
In the case of `CC(C)(C)c1ccc2oc(N(N)CCC#N)nc2c1`, the ED40 is 345 µM/kg.
For `COc1cc2nc(N(N)CCC#N)oc2cc1OC`, the ED40 came to 650 µM/kg.
Take `N#CCCN(N)c1nc(-c2ccccc2)c(-c2ccccc2)o1`: the ED40 was 332 µM/kg.
As for `NN(CCCO)c1nc2ccccc2o1`, the ED40 came out at 576 µM/kg.
`CCN(N)c1nc2ccccc2o1` registered an ED40 of 254 µM/kg.
Same read-out and setting: in the case of `N#CCCN(N)c1ncco1` it was 360 µM/kg.
As for `COc1ccc2nc(N(N)CCC#N)oc2c1`, the ED40 is 388 µM/kg.
The compound `N#CCCN(NC=O)c1nc2cc(C(F)(F)F)ccc2o1` displayed an ED40 of 87 µM/kg.
Compound `C#CCCN(N)c1nc2ccccc2o1` yielded an ED40 of 348 µM/kg.
`C[S+]([O-])c1ccc2oc(N(N)CCC#N)nc2c1` (stereo not given) registered an ED40 of 607 µM/kg.
Consider `Cc1cc(C)c2oc(N(N)CCC#N)nc2c1`, for which the ED40 worked out at 161 µM/kg.
On to `N#CCCN(N)C1=Nc2ccccc2C1`, for which the ED40 worked out at 265 µM/kg.
On to `COC(=O)NN(CCC#N)c1nc2ccccc2o1`, for which the ED40 was determined as 695 µM/kg.
`N#CCCN(N)c1ccc(-c2ccccc2)nn1` gave an ED40 of 672 µM/kg.
`CC(C#N)CN(N)c1nc2ccccc2o1` (stereo not given) displayed an ED40 of 210 µM/kg.
With `N#CCCSc1nc2ccccc2o1`, the ED40 turned out to be 1268 µM/kg.
`NN(CCc1ccccc1)c1nc2ccccc2o1` showed an ED40 of 962 µM/kg.
Regarding `NN(CCOc1ccc(F)cc1)c1nc2ccccc2o1`, the ED40 was 800 µM/kg.
The same measure, in the same setting: in the case of `CC(=O)NN(CCC#N)c1nc2ccccc2o1` it was 402 µM/kg.
For `Cc1cccc2nc(N(N)CCC#N)oc12`, the ED40 was found to be 250 µM/kg.
On the same count and under the same terms, in the case of `NN(CC[S+]([O-])c1ccccc1)c1nc2ccccc2o1` (stereo not given) it was 719 µM/kg; in that of `N#CCCN(N)c1nc2cc3ccccc3cc2o1`, 306 µM/kg.
`N#CCCN(N)c1nc2ccccc2o1` gave an ED40 of 84 µM/kg.
Consider `Cc1nc(N(N)CCC#N)oc1C`, for which the ED40 worked out at 519 µM/kg.
Regarding `NN(CCO)c1nc2ccccc2o1`, the ED40 stood at 1247 µM/kg.
Consider `NN(CCOc1ccccc1)c1nc2ccccc2o1`, for which the ED40 was 457 µM/kg.
For the compound `Cc1cc(C)c2oc(N(N)CCC#N)nc2c1C`, the ED40 stood at 115 µM/kg.
Compound `CCN(CC)CCN(N)c1nc2ccccc2o1` returned an ED40 of 611 µM/kg.
Compound `N#CCCN(N)c1nccs1` came in with an ED40 of 390 µM/kg.
On to `C=NN(CCC#N)c1nc2ccccc2o1`, for which the ED40 came to 845 µM/kg.
`Cc1cc(Cl)cc2nc(N(N)CCC#N)oc12` registered an ED40 of 191 µM/kg.
Same read-out and setting: next, `CC(CC#N)N(N)c1nc2ccccc2o1` (stereo not given): 245 µM/kg.
Take `COCCN(N)c1nc2cc(OC)ccc2o1`: the ED40 was 43 µM/kg.
On the same count and under the same terms, in the case of `N#CCCN(NC=O)c1nc2ccccc2o1` it was 142 µM/kg; in that of `N#CCCN(N)c1nc2cc(C(F)(F)F)ccc2o1`, 26 µM/kg.
In turn, `NN(CCc1ccccn1)c1nc2ccccc2o1` returned an ED40 of 258 µM/kg.
Consider `C[C@]12CCC(=O)C=C1CC[C@@H]1[C@@H]2[C@@H](O)C[C@@]2(C)[C@H]1CC[C@]2(O)C(=O)CO` [HYDROCORTISONE], for which the ED40 worked out at 33 µM/kg.
The compound `COCCN(N)c1nc2cc(C)ccc2o1` registered an ED40 of 127 µM/kg.
In turn, `Cc1cc2oc(N(N)CCC#N)nc2cc1Cl` came in with an ED40 of 36 µM/kg.
As to `CS(=O)(=O)CCN(N)c1nc2ccccc2o1`, the ED40 came out at 278 µM/kg.
`COCCN(N)c1nc2cc(C(F)(F)F)ccc2o1` registered an ED40 of 47 µM/kg.
Regarding `Cc1ccc2oc(N(N)CCC#N)nc2c1`, the ED40 was determined as 83 µM/kg.
Turning to `CCOCCN(N)c1nc2cc(OC)ccc2o1`, the ED40 was 149 µM/kg.
`Cc1cc(N(N)CCC#N)c2ccccc2n1`: the ED40 was 177 µM/kg.
In turn, `N#CCCN(N)c1cnccn1` displayed an ED40 of 760 µM/kg.
As to `N#CCCN(N)C1=NS(=O)(=O)c2ccccc21`, the ED40 came to 643 µM/kg.
With `NC(=O)CCN(N)c1nc2ccccc2o1`, the ED40 was 1009 µM/kg.
For `COc1ccc2oc(N(CCC#N)NC=O)nc2c1`, the ED40 stood at 200 µM/kg.
The compound `COCCN(N)c1nc2ccccc2o1` came in with an ED40 of 300 µM/kg.
With `NN(CCN1CCOCC1)c1nc2ccccc2o1`, the ED40 amounted to 825 µM/kg.
In turn, `COc1ccc2oc(N(N)CCC#N)nc2c1` yielded an ED40 of 59 µM/kg.
`N#CCCN(N)c1nc2cc(C#N)ccc2o1` had an ED40 of 66 µM/kg.
For the compound `Cc1coc(N(N)CCC#N)n1`, the ED40 was found to be 705 µM/kg.
`CSc1cc(C(C)(C)C)cc2nc(N(N)CCC#N)oc12` showed an ED40 of 801 µM/kg.
Compound `N#CCCN(N)c1nc(-c2ccccc2)co1` registered an ED40 of 119 µM/kg.
`CCNN(CCC#N)c1nc2ccccc2o1` gave an ED40 of 196 µM/kg.
As to `N#CCCN(N)C1Cc2ccccc2C1`, the ED40 was determined as 565 µM/kg.
With `CCCN(N)c1nc2ccccc2o1`, the ED40 is 400 µM/kg.
Turning to `CSc1ccc2oc(N(N)CCC#N)nc2c1`, the ED40 worked out at 399 µM/kg.

Another test is filed under the species Rattus norvegicus. In words: Inhibition of pleural reverse passive Arthus reactions (RPAR) in rat (exudate volume). The test is classed as functional. In a few lines:
(§1)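 Fasted male rats were given BSA intravenously, then about 1 h later rabbit anti-BSA intrapleurally. Oral dosing was 30 min before the challenge. After 4 h the rats were killed and pleural exudate fluid volume and white blood cell accumulation were determined. ED50 with 95% confidence limits came from least-squares regression.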
`N#CCCN(N)c1nc2ccccc2o1` came in with an ED50 of 238 µmol/kg.
For `N#CCCN(N)c1nc2cc(C(F)(F)F)ccc2o1`, it took a dose of 70 µmol/kg to reach the 50% effect level (ED50).
`C[C@]12CCC(=O)C=C1CC[C@@H]1[C@@H]2[C@@H](O)C[C@@]2(C)[C@H]1CC[C@]2(O)C(=O)CO` [HYDROCORTISONE] gave an ED50 of 38 µmol/kg.
The compound `Cc1ccc2oc(N(N)CCC#N)nc2c1` came in with a 50% effective dose (ED50) of 148 µmol/kg.
On the same count and under the same terms, next, `COc1ccc2oc(N(N)CCC#N)nc2c1`: 155 µmol/kg.

The species named for the next test is Rattus norvegicus. In words: Inhibition of pleural reverse passive Arthus reactions (exudate white blood cells (WBC)). The test is classed as functional. The procedure, abridged: as §1
As to `N#CCCN(N)c1nc2ccccc2o1`, the ED50 was 243 µmol/kg.
The same measure, in the same setting: in the case of `N#CCCN(N)c1nc2cc(C(F)(F)F)ccc2o1` it was 92 µmol/kg.
`C[C@]12CCC(=O)C=C1CC[C@@H]1[C@@H]2[C@@H](O)C[C@@]2(C)[C@H]1CC[C@]2(O)C(=O)CO` [HYDROCORTISONE] displayed an ED50 of 50 µmol/kg.
In the case of `Cc1ccc2oc(N(N)CCC#N)nc2c1`, the ED50 was 175 µmol/kg.
Same read-out and setting: in the case of `COc1ccc2oc(N(N)CCC#N)nc2c1` it was 116 µmol/kg.
